Experimental data from ChEMBL document CHEMBL1833867, “Conformationally constrained analogs of BAY 59-3074 as novel cannabinoid receptor ligands” (Bioorg Med Chem Lett, 2011).

Tests used:
Cannabinoid receptor 2 [1] = biological target: Cannabinoid receptor 2 (Mus musculus, UniProt P47936); assay: Displacement of [3H]CP55940 from mouse cannabinoid CB2 receptor
Cannabinoid receptor 1 = Cannabinoid receptor 1 (Rattus norvegicus, UniProt P20272); assay: Displacement of [3H]CP55940 from rat cannabinoid CB1 receptor
[2] = Selectivity ratio of Ki for rat cannabinoid CB1 receptor to Ki for human cannabinoid CB2 receptor
Cannabinoid receptor 2 [3] = biological target: Cannabinoid receptor 2 (Homo sapiens, UniProt P34972); assay: Displacement of [3H]CP55940 from human cannabinoid CB2 receptor
[4] = Binding affinity to CB receptor in rat brain membranes; assay type: cell membranes
Procedure, shortened: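 Radioligand competition binding at rat CB1, displacing [3H]CP55,940.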

Sequence of Cannabinoid receptor 2 (Mus musculus, UniProt P47936) (P47936 whole entry): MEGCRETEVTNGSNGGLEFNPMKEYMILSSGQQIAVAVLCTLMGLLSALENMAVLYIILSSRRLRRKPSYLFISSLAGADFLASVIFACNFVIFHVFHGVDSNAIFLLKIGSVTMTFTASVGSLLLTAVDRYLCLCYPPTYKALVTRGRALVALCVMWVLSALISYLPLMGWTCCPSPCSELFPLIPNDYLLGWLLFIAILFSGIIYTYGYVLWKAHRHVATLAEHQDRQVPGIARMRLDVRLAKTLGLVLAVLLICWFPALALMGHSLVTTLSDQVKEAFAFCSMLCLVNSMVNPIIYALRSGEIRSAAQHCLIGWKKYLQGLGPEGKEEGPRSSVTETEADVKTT
Sequence of Cannabinoid receptor 2 (Homo sapiens, UniProt P34972) (P34972 whole entry): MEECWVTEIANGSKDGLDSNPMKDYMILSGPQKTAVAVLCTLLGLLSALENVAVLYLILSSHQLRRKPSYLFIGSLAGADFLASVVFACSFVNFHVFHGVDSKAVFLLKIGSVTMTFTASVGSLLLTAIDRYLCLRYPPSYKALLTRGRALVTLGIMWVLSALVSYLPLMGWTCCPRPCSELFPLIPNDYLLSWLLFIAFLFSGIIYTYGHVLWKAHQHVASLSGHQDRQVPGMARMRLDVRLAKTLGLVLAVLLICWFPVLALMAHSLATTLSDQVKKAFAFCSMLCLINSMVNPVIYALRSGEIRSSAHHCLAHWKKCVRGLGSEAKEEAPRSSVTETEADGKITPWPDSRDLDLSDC
Sequence of Cannabinoid receptor 1 (P20272 whole entry): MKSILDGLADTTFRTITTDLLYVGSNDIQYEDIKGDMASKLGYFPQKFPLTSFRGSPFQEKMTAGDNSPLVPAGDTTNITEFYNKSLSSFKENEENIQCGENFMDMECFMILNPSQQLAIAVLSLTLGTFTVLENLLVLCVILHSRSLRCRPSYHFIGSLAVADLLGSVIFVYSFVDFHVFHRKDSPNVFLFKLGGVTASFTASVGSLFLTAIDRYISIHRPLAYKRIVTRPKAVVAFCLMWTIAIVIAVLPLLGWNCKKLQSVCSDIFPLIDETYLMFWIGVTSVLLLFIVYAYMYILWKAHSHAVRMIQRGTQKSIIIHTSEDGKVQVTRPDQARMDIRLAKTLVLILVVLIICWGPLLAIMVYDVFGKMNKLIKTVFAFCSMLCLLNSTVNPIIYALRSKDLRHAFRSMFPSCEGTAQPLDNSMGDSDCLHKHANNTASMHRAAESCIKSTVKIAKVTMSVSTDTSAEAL

SMILES | Ki (Cannabinoid receptor 2 [1]) [nM] | Ki (Cannabinoid receptor 1) [nM] | Ratio Ki [2] | Ki (Cannabinoid receptor 2 [3]) [nM] | Ki [4] [nM]
N#Cc1c(C(F)(F)F)ccc2c1oc1cc(OS(=O)(=O)CCCC(F)(F)F)ccc12 | 339 | 1060 | 3.35 | 317 | –
N#Cc1c(C(F)(F)F)ccc2c1oc1c(OS(=O)(=O)CCCC(F)(F)F)cccc12 | 410 | 2280 | 9 | 253 | –
N#Cc1c(Oc2cccc(OS(=O)(=O)CCCC(F)(F)F)c2)cccc1C(F)(F)F | – | – | 1.21 | – | –
N#Cc1c(C(F)(F)F)ccc2c1oc1cccc(OS(=O)(=O)CCCC(F)(F)F)c12 | 676 | 1900 | 1.05 | 1810 | –
N#Cc1c(C(F)(F)F)ccc2c1oc1ccc(OS(=O)(=O)CCCC(F)(F)F)cc12 | 1710 | 2530 | 0.76 | 3290 | –
N#Cc1c(C(F)(F)F)ccc2c1Oc1c(cccc1OS(=O)(=O)CCCC(F)(F)F)C2 | 1130 | 14400 | 12.4 | 1160 | –
O=S(=O)(CCCC(F)(F)F)Oc1cccc(Oc2cccc3c2C[C@H](CO)C3)c1 | – | – | – | – | 0.46
